We go through 1 molecule from ChEMBL document CHEMBL5712908, “A genome-wide RNAi screen reveals essential therapeutic targets of breast cancer stem cells” (2019).

The source made the active and inactive calls. The calls are words filed in the database; no cut-off is given here.

In assay [1] the test system is SUM149PT. In words: Anticancer activity against human SUM149 cells assessed as ALDHbr cells at 10 uM by LSR2 cytometer (reference value: 4.8%). The class given is functional.
Assay [2] concerns SUM149PT. Put plainly: Anticancer activity against human SUM149 cells assessed as ALDHbr cells at 1 mM by LSR2 cytometer (reference value: 4.8%). In kind it is functional. More on the design: dose or concentration left out as unconfirmed.
For assay [3], the system named is SUM-159-PT. In words: Antitumor activity against human SUM159 cells assessed as K-score by measuring ALDHbr cells by LSR2 cytometer. In kind it is functional. The procedure, abridged: (§1)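 Cell lines exposed for 72 h in adherent culture to a range of concentrations centred on the MTS-derived IC50. ALDHbr proportion measured by ALDEFLUOR flow cytometry (LSR2). K-score is the linear regression coefficient, on log10-transformed doses, between the untreated condition and the dose predicted to give a 50% decrease or increase in ALDHbr proportion versus control.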

In another assay the test system is MDA-MB-436. In words: Antitumor activity against human MDA-MB-436 cells assessed as K-score by measuring ALDHbr cells by LSR2 cytometer. In kind it is functional. A digest of the protocol:
as §1

Assay [4] has as its system SUM149PT. Put plainly: Synergistic anticancer activity against human SUM149 cells assessed as decrease in docetaxel induced ALDHbr cells at 62 nM in presence of salinomycin by LSR2 cytometer analysis. In kind it is functional, cell-based. The procedure, abridged:
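SUM159 or SUM149 cells treated 72 h in adherent conditions; docetaxel combined with other drugs at 2 nM; combination doses chosen from synergy distributions (Sal/JQ1 62 nM/62 nM). ALDEFLUOR staining with DEAB control, flow cytometry on LSR2. n = 8; Student's t-test; mean ± SD.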

Assay [5] relates to SUM-159-PT. Put plainly: Synergistic apoptosis in human SUM159 cells expressing ALDHbr at 500 nM incubated for 72 hrs in presence of salinomycin by ALDEFLUOR/YO-PRO-3/ Hoechst 33342 staining based high content imaging microscopic analysis. In kind it is functional, cell-based. The procedure, abridged:
(§2)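 SUM159 cells seeded at 3,000 cells/well in collagen-coated 96-well plates. Drug added at 6, 24 and 48 h post-seeding. Cisplatin served as positive control and 0.1% v/v DMSO as vehicle control. At 72 h post-seeding, cells were stained with ALDEFLUOR, YO-PRO-3 (1/4,000) and Hoechst 33342 (10 μg/ml) in ALDEFLUOR buffer for 30 min at 37°C, then imaged on ice by high-content microscopy, 9 fields/well. DEAB set the ALDHbr gate. YO-PRO-3⁺ fraction per subpopulation was gated against untreated cells.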

Assay [6] deals with SUM-159-PT. Put plainly: Synergistic apoptosis in human SUM159 cell expressing ALDH at 500 nM incubated for 72 hrs in presence of salinomycin by ALDEFLUOR/YO-PRO-3/ Hoechst 33342 staining based high content imaging microscopic analysis. In kind it is functional. A digest of the protocol:
as §2

Assay [7] concerns SUM-159-PT. In words: Anticancer activity against human SUM159 cells expressing BFP assessed as reduction in ALDHbr cell at 5 to 500 nM by LSR2 cytometer analysis. The settings on record: dose 5-500 nM. The class given is functional, cell-based.
Assay [8] deals with SUM-159-PT. In words: Anticancer activity against human SUM159 cells expressing BFP assessed as reduction in ALDHbr cell at 50 nM by LSR2 cytometer analysis. In kind it is functional.
Assay [9] relates to Breast cancer cell line. In words: Antitumor activity against human CRCM434 negative breast cancer cells orthotopically xenografted in NSG mouse model of PDX assessed as reduction in tumor volume at 50 mg/kg, ip 5 out of 7 for 2 weeks. In kind it is functional, organism-based. A digest of the protocol: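 Chemo-naïve triple-negative PDX cells injected at 100,000 per fat pad, two fat pads per NSG mouse. At ~80 mm³ tumours, mice received i.p. 3 mg/kg daily for 14 days or 50 mg/kg 5 of 7 days for 2 weeks; placebo was DMSO/HPCD 10% (1:9). Five mice (10 tumours) per group. Tumour growth monitored; after 2 weeks tumours dissociated, mouse cells excluded via anti-H2Kd, ALDHbr measured by ALDEFLUOR flow cytometry and normalised to vehicle.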

Assay [10] has as its system Breast cancer cell line. Put plainly: Synergistic antitumor activity against human CRCM404 negative breast cancer cells orthotopically xenografted in NSG mouse model of PDX assessed as reduction in tumor volume at 50 mg/kg, ip 5 out of 7 for 2 weeks cotreated with salinomycin. The class given is functional, organism-based. The procedure, abridged: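 Orthotopic PDX in NSG mice, 100,000 cells per fat pad, two pads per mouse; treatment from ~80 mm³ tumours with salinomycin i.p. 3 mg/kg daily 14 days, JQ1 i.p. 50 mg/kg 5 of 7 days for 2 weeks, or combination, against placebo DMSO/HPCD 10% (1:9). Tumour growth monitored; n = 10 tumours per group.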
In general terms: Xenograft models place foreign cells or tissue in a host animal.

The subject of assay [11] is Breast cancer cell line. In words: Synergistic apoptosis activity in patient-derived breast cancer cells orthotopically xenografted in NSG mouse model of PDX assessed as increase in cleaved caspase-3 at 50 mg/kg, ip 5 out of 7 for 2 weeks by Immunostaining analysis. In kind it is functional, organism-based. The settings on record: Homo sapiens. The procedure, abridged: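 Paraffin sections of treated PDX tumours deparaffinised and subjected to antigen retrieval in citrate buffer pH 6. Peroxidase staining with ready-to-use Ki67 or cleaved caspase-3 antibody, DAB substrate, haematoxylin counterstain. Proportion of positive cells quantified; n = 3; t-test.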

The test system of assay [12] is Breast cancer cell line. In words: Synergistic antitumor activity against human CRCM494 negative breast cancer cells orthotopically xenografted in NSG mouse model of PDX assessed as reduction ALDHbr cells at 50 mg/kg, ip 5 out of 7 for 2 weeks cotreated with salinomycin by LSR2 cytometer analysis. In kind it is functional.
Assay [13] concerns Breast cancer cell line. In words: Antitumor activity against human reimplanted CRCM434 negative breast cancer cells orthotopically xenografted in NSG mouse model of PDX assessed as reduction tumor volume at 50 mg/kg, ip 5 out of 7 for 2 weeks by limiting dilation analysis. In kind it is functional, organism-based. A digest of the protocol:
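After 2 weeks of i.p. treatment (3 mg/kg daily or 50 mg/kg 5 of 7 days), dissociated PDX tumour cells reimplanted into secondary NSG mice at 50, 500 or 5,000 cells. A mouse counted as tumour-bearing once a tumour reached 10 mm. bCSC frequency per 10,000 cells estimated by ELDA; pairwise chi-square test.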

The test system of assay [14] is Breast cancer cell line. In words: Synergistic antitumor activity against human reimplanted CRCM404 negative breast cancer cells orthotopically xenografted in NSG mouse model of PDX assessed as reduction tumor volume at 50 mg/kg, ip 5 out of 7 for 2 weeks cotreated with salinomycin by limiting dilation analysis. The class given is functional, organism-based.
The subject of assay [15] is Breast cancer cell line. Put plainly: Synergistic antitumor activity against human reimplanted CRCM494 negative breast cancer cells orthotopically xenografted in NSG mouse model of PDX assessed as reduction tumor volume at 50 mg/kg, ip 5 out of 7 for 2 weeks cotreated with salinomycin by limiting dilation analysis. The class given is functional, organism-based.
Assay [16] has as its system Breast cancer cell line. In words: Synergistic antitumor activity against human CRCM404 negative breast cancer cells xenografted in NSG mouse model of PDX assessed as reduction metastasis formation in liver at 50 mg/kg, ip 5 out of 7 for 2 weeks cotreated with salinomycin. In kind it is functional, organism-based. A digest of the protocol: (§3)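 Luciferase-expressing PDX cells sorted H2Kd⁻ and viable, 100,000 in 100 μl PBS injected in NSG tail vein. From the next day, salinomycin 3 mg/kg i.p. daily and/or JQ1 50 mg/kg i.p. 5 of 7 days for 2 weeks. Lungs and liver imaged by bioluminescence after i.p. luciferin 30 mg/kg; normalised photon flux; 10 mice/group; Wilcoxon test.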

In assay [17] the test system is Breast cancer cell line. In words: Synergistic antitumor activity against human CRCM404 negative breast cancer cells xenografted in NSG mouse model of PDX assessed as reduction metastasis formation in lung at 50 mg/kg, ip 5 out of 7 for 2 weeks cotreated with salinomycin. In kind it is functional, organism-based. The procedure, abridged: as §3

For the molecule `Cc1sc2c(c1C)C(c1ccc(Cl)cc1)=N[C@@H](CC(=O)OC(C)(C)C)c1nnc(C)n1-2`, the Activity was 5.1% in the assay on SUM149PT [1], 1.2% in the assay on SUM149PT [2], -0.2 in the assay with SUM-159-PT [3] and -0.15 in the assay on MDA-MB-436. Also, the result in the assay on SUM149PT [4], in the assay on SUM-159-PT [5], in the assay with SUM-159-PT [6], in the assay with SUM-159-PT [7], in the assay on Breast cancer cell line [9] and in the assay with Breast cancer cell line [10] was Active. Also, the result with Breast cancer cell line [13], in the assay with Breast cancer cell line [14], in the assay on Breast cancer cell line [15], in the assay on Breast cancer cell line [16] and in the assay on Breast cancer cell line [17] was Active. Further, the “fold change (FC)” value in the assay on SUM-159-PT [8] and in the assay with Breast cancer cell line [12] was 2 in each case. Also, the outcome with Breast cancer cell line [11] was inactive.
